MC4R ag barr – MC4R agonists recruiting beta-arrestin, primary screen, cell-based, luminescence, agonist arm of biased-ligand search; U2OS MC4R beta-arrestin complementation; percent of melanotan II response, DMSO zero; Melanocortin receptor 4 (Homo sapiens), P32245; actives 0.98% (n = 360,000); activation, % at 8.9 µM;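 active = activation above a per-plate cutoff, the mean activation of sample wells on that plate plus 3 SD, cut at about 8% in these data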
Target sequence (P32245 whole entry, looked up): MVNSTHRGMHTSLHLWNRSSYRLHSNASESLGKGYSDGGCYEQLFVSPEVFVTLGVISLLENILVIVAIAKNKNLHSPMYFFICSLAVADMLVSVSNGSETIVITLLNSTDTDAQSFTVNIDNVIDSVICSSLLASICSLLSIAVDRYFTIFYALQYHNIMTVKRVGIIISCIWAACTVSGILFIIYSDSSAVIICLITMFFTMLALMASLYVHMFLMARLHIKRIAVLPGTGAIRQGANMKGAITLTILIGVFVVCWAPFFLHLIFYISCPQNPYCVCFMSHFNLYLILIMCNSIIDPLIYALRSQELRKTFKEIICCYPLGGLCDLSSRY
MC4R antag cAMP – MC4R antagonists of cAMP signaling, primary screen, cell-based, TR-FRET, antagonist arm of biased-ligand search; inhibition, % at 6.5 µM; MC4R-expressing cells, MTII-stimulated cAMP, LANCE TR-FRET; AID 540295, 2011; Melanocortin receptor 4 (Homo sapiens), P32245; actives 0.48% (n = 360,000);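 active = inhibition above its plate's cutoff, the mean of tested wells on that plate plus 3 SD, cut at about 29% in these data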;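 also: 0% = Melanotan II alone and 100% = Melanotan II plus saturating MCL0020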
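material = U2OS cells stably expressing human melanocortin 4 receptor (MC4R) | also added = Melanotan II challenge | dosing = single nominal compound dose of 6.5 µM | detection = TR-FRET with Eu-cAMP and labeled anti-cAMP, 671 nm | replication = singlicate | timing = compound 30 min, challenge 1 h, detection 1 h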
AHR activator – AHR activators, primary screen, cell-based, luminescence, luciferase reporter, human | AHR-responsive luciferase reporter cells | activation, % at 5 µM | actives 2.5% (n = 320,000) | AID 2796, 2010; in the data active = activation above about 47%;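 also: 0% = vehicle wells and 100% = reference agonist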
HTR2A ag – mouse Htr2a agonists via beta-arrestin recruitment, primary screen, cell-based, luminescence | 5-hydroxytryptamine receptor 2A (Mus musculus), P35363 | CHO-K1 mHTR2A beta-arrestin complementation; percent of 30 µM serotonin response | activation, % at 7.6 µM | actives 0.66% (n = 360,000) | AID 624169, 2012;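 active = activation above a run cutoff, the mean activation of all tested compounds plus 3 SD, cut at about 14% in these data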;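 also: 0% = plate median of compound wells and 100% = 30 µM serotonin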
GAA850 FXN act – FXN promoter activators, primary screen, cell-based, luciferase luminescence, HEK293 lucGAA850 | AID 540364, 2011 | HEK293 lucGAA850 FXN promoter luciferase reporter, 24 h; percent of 10 µM SAHA response | activation, % at 6 µM | actives 0.56% (n = 360,000);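 active = activation above the average of all compounds screened plus 3 SD, cutoff fixed separately per campaign, cut at about 7.5% in these data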;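 also: 0% = DMSO wells and 100% = 10 µM SAHA wells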
MOR ag counter – OPRM1 agonists via beta-arrestin recruitment, confirmation, counter-screen for mouse HTR2A agonist project, cell-based, luminescence, single concentration. U2OS OPRM1 beta-arrestin PathHunter; DMSO 0%, DAMGO 9.3 µM 100%. actives 5.3% (n = 2,300). shares compounds with HTR2A ag. activation, % at 9.3 µM;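 active = mean activation above the mean of DMSO-only wells plus 3 SD, cut at about 0.5% in these data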
m5-HT2A ag conf – mouse HTR2A agonists, beta-arrestin recruitment, confirmation, cell-based, luminescence, CHO-K1 PathHunter, triplicate; activation, % at 7.6 µM; shares compounds with HTR2A ag; DMSO 0%, 30 µM serotonin 100%; actives 19% (n = 2,300); AID 624381, 2012;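 active = mean activation across triplicates above the hit threshold derived in the original primary screen, cut at about 15% in these data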
Active calls of the source: *; · = no result shown. Rows were chosen to be rich in hits. Some 4.7% of all compounds tested hit in one or more screens of this group.

SMILES	MC4R ag barr	MC4R antag cAMP	AHR activator	HTR2A ag	GAA850 FXN act	MOR ag counter	m5-HT2A ag conf
O=[N+]([O-])c1cc(C(F)(F)F)cc([N+](=O)[O-])c1NCCNC(=S)Nc1cccc(F)c1	0	-9	3	4	-1	·	·
CCc1ccccc1NC(=O)c1ccccc1N1C(=O)C2C3C=CC(C3)C2C1=O (stereo not drawn)	-2	0	2	16*	1	0	1
CC(=O)N1CCc2cc(C(=O)CN3CCN(c4cccc(Cl)c4)CC3)ccc21	0	5	-3	25*	0	-1	90*
CCN(CC)C(=O)c1cccc(NC(=O)c2ccccc2OCc2c(C)noc2C)c1	-3	7	19	13	-1	·	·
COc1ccc(S(=O)(=O)N2CCCCC2)cc1NC(=O)c1ccc(OC)c(OC)c1	-3	3	·	15*	1	-1	-4
C[C@@H]1ON(C)[C@H]2C[C@H]3c4[nH]c5ccccc5c4CCN3C[C@@H]12	2	3	·	22*	-2	0	13
CCCCn1nnnc1C(c1cc2ccccc2o1)N1CCN(C(=O)OCC)CC1 (stereo not drawn)	·	·	·	17*	·	-1	-5
CSc1ccccc1OCc1cc(C(=O)NCc2cccc(C)n2)no1	-2	0	46	2	2	·	·
Cc1cc(F)ccc1-c1cc(C(=O)NCc2cccs2)[nH]n1	1	8	·	-2	1	·	·
CC(C)(C)C(=O)c1c(N)[nH]c(C(=O)c2ccccc2)c1-c1ccc(Cl)cc1Cl	·	·	·	16*	·	0	-1
Nc1cc(Cl)ccc1CN1C(=O)c2ccccc2C1=O	·	·	·	0	·	·	·
CN1CCN(S(=O)(=O)c2ccc(C(F)(F)F)cc2)C(c2ccccc2)C1 (stereo not drawn)	-1	-4	1	15*	2	0	-1
CC(C)C1COC(c2cccc3ccccc23)=N1 (stereo not drawn)	-2	0	31	-5	5	·	·
CCOC(=O)[C@H]1[C@H]2COc3ccccc3[C@@H]2N2C(=O)c3cc(F)ccc3NC(=O)[C@@]12C	-3	7	6	0	-6	·	·
Cc1cc(C(=O)Cn2c(CO)nc3ccccc32)c(C)n1C	-2	3	1	-3	3	·	·
CCCc1cc(=O)oc2cc(C)cc(OCC(=O)NCC(O)c3ccccc3)c12 (stereo not drawn)	-2	-6	7	5	-2	·	·
CC(C)c1nc(SCC(=O)NCC2CCCO2)c2c(=O)n(C)c(=O)n(C)c2n1 (stereo not drawn)	-3	8	-1	28*	-1	-1	-4
COC(=O)C(Cc1ccccc1)NC(=O)CC(C)CC(=O)Nc1ccc(C)cc1 (stereo not drawn)	2	26	-1	6	2	·	·
Cc1nc2sc(C(c3ccccc3)N3CCN(CCO)CC3)c(O)n2n1 (stereo not drawn)	-1	10	2	32*	0	-1	-3
CCCCCC(=O)N1C[C@@H](n2cc(C3CC3)nn2)[C@H](O)C[C@@H]1c1ccc(Cl)cc1	1	2	·	6	-1	·	·
COc1cc(C(C)=O)ccc1OCC(O)CN1CCN(c2ccccn2)CC1 (stereo not drawn)	-2	-6	3	23*	1	0	86*
COc1ccc(S(=O)(=O)N2CCC(C(=O)Nc3ccc(S(=O)(=O)N4CCCC4)cc3)CC2)cc1OC	-1	2	1	16*	2	0	-3
COc1ccc(-c2c(-c3cc(OC)cc(OC)c3)n(C)c3ccc(-c4ccc5[nH]ccc5c4)cc23)cc1	1	0	2	22*	0	-1	-3
CCN(CC)S(=O)(=O)c1cccc(NC(=O)COC(=O)c2[nH]c(C)c(C(C)=O)c2C)c1	0	6	·	2	-5	·	·
